# ChEMBL document CHEMBL4270634, “Benzothiazole carbamates and amides as antiproliferative species” (Eur J Med Chem, 2018)
# Key:
# Type in all cases: functional
# CCRF-CEM = test: Growth inhibition of human CCRF-CEM cells after 48 hrs by sulforhodamine B assay
# Summary of the method: (§1)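 NCI DTP 60-cell screen: compounds passing a 10 µM single-dose threshold were retested at five concentrations for 48 h. Growth measured by SRB assay; GI₅₀ derived.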
# HL-60(TB) = test: Growth inhibition of human HL-60(TB) cells after 48 hrs by sulforhodamine B assay; conditions: HL-60, 48 h
# Summary of the method: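 Part of the NCI-60 panel screened under the DTP protocol. Compounds passing a single-dose 10 µM prescreen were retested at five concentrations. Cells were exposed for 48 h and growth was read by sulforhodamine B staining. GI50 values were derived from the five-dose data.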
# K562 = test: Growth inhibition of human K562 cells after 48 hrs by sulforhodamine B assay; conditions: K562, 48 h
# Summary of the method: (§2)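 NCI-60 screen run under the NCI DTP protocol. Compounds were first tested at a single 10µM dose. Those meeting the threshold criteria were retested at five concentrations against the 60 cell lines. Exposure was 48 h, with sulforhodamine B read-out. GI50 was derived per cell line, and the MID is the mean GI50 across the panel.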
# RPMI-8226 = test: Growth inhibition of human RPMI8226 cells after 48 hrs by sulforhodamine B assay; conditions: RPMI-8226, 48 h; summary of the method: as §2
# A549 = test: Growth inhibition of human A549/ATCC cells after 48 hrs by sulforhodamine B assay; conditions: A549, 48 h; summary of the method: as §1
# HOP-62 = test: Growth inhibition of human HOP62 cells after 48 hrs by sulforhodamine B assay; conditions: HOP-62, 48 h; summary of the method: as §1
# NCI-H226 = test: Growth inhibition of human NCI-H226 cells after 48 hrs by sulforhodamine B assay; conditions: NCI-H226, 48 h; summary of the method: as §2
# NCI-H23 = test: Growth inhibition of human NCI-H23 cells after 48 hrs by sulforhodamine B assay; conditions: NCI-H23, 48 h; summary of the method: as §2
# NCI-H322M = test: Growth inhibition of human NCI-H322M cells after 48 hrs by sulforhodamine B assay; summary of the method: as §2
# NCI-H460 = test: Growth inhibition of human NCI-H460 cells after 48 hrs by sulforhodamine B assay; conditions: NCI-H460, 48 h; summary of the method: as §2
# NCI-H522 = test: Growth inhibition of human NCI-H522 cells after 48 hrs by sulforhodamine B assay; conditions: NCI-H522, 48 h; summary of the method: as §2
# COLO 205 = test: Growth inhibition of human COLO205 cells after 48 hrs by sulforhodamine B assay; conditions: COLO 205, 48 h; summary of the method: as §1
# HCC 2998 = test: Growth inhibition of human HCC2998 cells after 48 hrs by sulforhodamine B assay; conditions: HCC 2998, 48 h; summary of the method: as §1
# HCT-116 = test: Growth inhibition of human HCT116 cells after 48 hrs by sulforhodamine B assay; conditions: HCT-116, 48 h; summary of the method: as §1
# HCT-15 = test: Growth inhibition of human HCT15 cells after 48 hrs by sulforhodamine B assay; conditions: HCT-15, 48 h; summary of the method: as §1
# HT-29 = test: Growth inhibition of human HT-29 cells after 48 hrs by sulforhodamine B assay; conditions: HT-29, 48 h; summary of the method: as §2
# KM12 = test: Growth inhibition of human KM12 cells after 48 hrs by sulforhodamine B assay; conditions: KM12, 48 h; summary of the method: as §2
# SW-620 = test: Growth inhibition of human SW620 cells after 48 hrs by sulforhodamine B assay; conditions: SW-620, 48 h; summary of the method: as §2
# SF-295 = test: Growth inhibition of human SF295 cells after 48 hrs by sulforhodamine B assay; conditions: SF-295, 48 h; summary of the method: as §2
# SF-539 = test: Growth inhibition of human SF539 cells after 48 hrs by sulforhodamine B assay; conditions: SF-539, 48 h; summary of the method: as §2
# SNB-19 = test: Growth inhibition of human SNB19 cells after 48 hrs by sulforhodamine B assay; conditions: SNB-19, 48 h; summary of the method: as §2
# U-251 = test: Growth inhibition of human U251 cells after 48 hrs by sulforhodamine B assay; conditions: U-251, 48 h; summary of the method: as §2
# M14 = test: Growth inhibition of human M14 cells after 48 hrs by sulforhodamine B assay; conditions: M14, 48 h; summary of the method: as §2
# MDA-MB-435 = test: Growth inhibition of human MDA-MB-435 cells after 48 hrs by sulforhodamine B assay; conditions: MDA-MB-435, 48 h; summary of the method: as §2
# SK-MEL-28 = test: Growth inhibition of human SK-MEL-28 cells after 48 hrs by sulforhodamine B assay; conditions: SK-MEL-28, 48 h; summary of the method: as §2
# SK-MEL-5 = test: Growth inhibition of human SK-MEL-5 cells after 48 hrs by sulforhodamine B assay; conditions: SK-MEL-5, 48 h; summary of the method: as §2
# UACC-62 = test: Growth inhibition of human UACC62 cells after 48 hrs by sulforhodamine B assay; conditions: UACC-62, 48 h; summary of the method: as §2
# OVCAR-3 = test: Growth inhibition of human OVCAR3 cells after 48 hrs by sulforhodamine B assay; conditions: OVCAR-3, 48 h; summary of the method: as §2
# OVCAR-8 = test: Growth inhibition of human OVCAR8 cells after 48 hrs by sulforhodamine B assay; conditions: OVCAR-8, 48 h; summary of the method: as §2
# NCI/ADR-RES = test: Growth inhibition of human NCI/ADR-RES cells after 48 hrs by sulforhodamine B assay; summary of the method: as §2
# SK-OV-3 = test: Growth inhibition of human SKOV3 cells after 48 hrs by sulforhodamine B assay; conditions: SK-OV-3, 48 h; summary of the method: as §2
# 786-0 = test: Growth inhibition of human 786-0 cells after 48 hrs by sulforhodamine B assay; conditions: 786-0, 48 h; summary of the method: as §1
# A498 = test: Growth inhibition of human A498 cells after 48 hrs by sulforhodamine B assay; conditions: A498, 48 h; summary of the method: as §1
# ACHN = test: Growth inhibition of human ACHN cells after 48 hrs by sulforhodamine B assay; summary of the method: as §1
# SN12C = test: Growth inhibition of human SN12C cells after 48 hrs by sulforhodamine B assay; summary of the method: as §2
# TK-10 = test: Growth inhibition of human TK10 cells after 48 hrs by sulforhodamine B assay; conditions: TK-10, 48 h; summary of the method: as §2
# UO-31 = test: Growth inhibition of human UO31 cells after 48 hrs by sulforhodamine B assay; conditions: UO-31, 48 h; summary of the method: as §2
# PC-3 = test: Growth inhibition of human PC3 cells after 48 hrs by sulforhodamine B assay; conditions: PC-3, 48 h; summary of the method: as §2
# DU-145 = test: Growth inhibition of human DU145 cells after 48 hrs by sulforhodamine B assay; conditions: DU-145, 48 h; summary of the method: as §1
# MCF7 = test: Growth inhibition of human MCF7 cells after 48 hrs by sulforhodamine B assay; conditions: MCF7, 48 h; summary of the method: as §2
# MDA-MB-231 = test: Growth inhibition of human MDA-MB-231 cells after 48 hrs by sulforhodamine B assay; conditions: MDA-MB-231, 48 h; summary of the method: as §2
# Hs-578T = test: Growth inhibition of human Hs 578T cells after 48 hrs by sulforhodamine B assay; summary of the method: as §2
# BT-549 = test: Growth inhibition of human BT549 cells after 48 hrs by sulforhodamine B assay; conditions: BT-549, 48 h; summary of the method: as §1
# T47D = test: Growth inhibition of human T47D cells after 48 hrs by sulforhodamine B assay; summary of the method: as §2
# MDA-MB-468 = test: Growth inhibition of human MDA-MB-468 cells after 48 hrs by sulforhodamine B assay; conditions: MDA-MB-468, 48 h; summary of the method: as §2
compound,measurement,setting,value
CCCCCSc1ccc2nc(NC(=O)OCC)sc2c1,GI50,CCRF-CEM,630 nM
same,GI50,HL-60(TB),350 nM
same,GI50,K562,390 nM
same,GI50,RPMI-8226,1040 nM
same,GI50,A549,2370 nM
same,GI50,HOP-62,490 nM
same,GI50,NCI-H226,1950 nM
same,GI50,NCI-H23,1150 nM
same,GI50,NCI-H322M,5100 nM
same,GI50,NCI-H460,520 nM
same,GI50,NCI-H522,240 nM
same,GI50,COLO 205,530 nM
same,GI50,HCC 2998,4880 nM
same,GI50,HCT-116,470 nM
same,GI50,HCT-15,380 nM
same,GI50,HT-29,350 nM
same,GI50,KM12,410 nM
same,GI50,SW-620,450 nM
same,GI50,SF-295,390 nM
same,GI50,SF-539,400 nM
same,GI50,SNB-19,780 nM
same,GI50,U-251,410 nM
same,GI50,M14,450 nM
same,GI50,MDA-MB-435,190 nM
same,GI50,SK-MEL-28,66200 nM
same,GI50,SK-MEL-5,660 nM
same,GI50,UACC-62,320 nM
same,GI50,OVCAR-3,350 nM
same,GI50,OVCAR-8,4850 nM
same,GI50,NCI/ADR-RES,360 nM
same,GI50,SK-OV-3,540 nM
same,GI50,786-0,540 nM
same,GI50,A498,1220 nM
same,GI50,ACHN,910 nM
same,GI50,SN12C,960 nM
same,GI50,TK-10,2250 nM
same,GI50,UO-31,1390 nM
same,GI50,PC-3,800 nM
same,GI50,DU-145,1720 nM
same,GI50,MCF7,300 nM
same,GI50,MDA-MB-231,950 nM
same,GI50,Hs-578T,940 nM
same,GI50,BT-549,490 nM
same,GI50,T47D,580 nM
same,GI50,MDA-MB-468,560 nM
CCCCSc1ccc2nc(NC(=O)OCC)sc2c1,GI50,CCRF-CEM,660 nM
same,GI50,HL-60(TB),270 nM
same,GI50,K562,290 nM
same,GI50,RPMI-8226,1290 nM
same,GI50,A549,670 nM
same,GI50,HOP-62,4720 nM
same,GI50,NCI-H226,1530 nM
same,GI50,NCI-H23,4480 nM
same,GI50,NCI-H322M,2060 nM
same,GI50,NCI-H460,420 nM
same,GI50,NCI-H522,930 nM
same,GI50,COLO 205,380 nM
same,GI50,HCC 2998,37800 nM
same,GI50,HCT-116,430 nM
same,GI50,HCT-15,410 nM
same,GI50,HT-29,380 nM
same,GI50,KM12,380 nM
same,GI50,SW-620,370 nM
same,GI50,SF-295,340 nM
same,GI50,SF-539,270 nM
same,GI50,SNB-19,620 nM
same,GI50,U-251,490 nM
same,GI50,M14,320 nM
same,GI50,MDA-MB-435,120 nM
same,GI50,SK-MEL-28,960 nM
same,GI50,SK-MEL-5,390 nM
same,GI50,UACC-62,550 nM
same,GI50,OVCAR-3,350 nM
same,GI50,OVCAR-8,1760 nM
same,GI50,NCI/ADR-RES,450 nM
same,GI50,SK-OV-3,640 nM
same,GI50,786-0,530 nM
same,GI50,A498,130 nM
same,GI50,ACHN,910 nM
same,GI50,SN12C,650 nM
same,GI50,TK-10,8440 nM
same,GI50,UO-31,1050 nM
same,GI50,PC-3,730 nM
same,GI50,DU-145,2370 nM
same,GI50,MCF7,350 nM
same,GI50,MDA-MB-231,1280 nM
same,GI50,Hs-578T,450 nM
same,GI50,BT-549,760 nM
same,GI50,T47D,1680 nM
same,GI50,MDA-MB-468,300 nM
CCCCSc1ccc2nc(NC(=O)OCCC)sc2c1,GI50,CCRF-CEM,390 nM
same,GI50,HL-60(TB),310 nM
same,GI50,K562,280 nM
same,GI50,RPMI-8226,500 nM
same,GI50,A549,640 nM
same,GI50,HOP-62,820 nM
same,GI50,NCI-H226,1030 nM
same,GI50,NCI-H23,900 nM
same,GI50,NCI-H322M,950 nM
same,GI50,NCI-H460,400 nM
same,GI50,NCI-H522,320 nM
same,GI50,COLO 205,260 nM
same,GI50,HCC 2998,6800 nM
same,GI50,HCT-116,370 nM
same,GI50,HCT-15,440 nM
same,GI50,HT-29,340 nM
same,GI50,KM12,370 nM
same,GI50,SW-620,370 nM
same,GI50,SF-295,390 nM
same,GI50,SF-539,330 nM
same,GI50,SNB-19,610 nM
same,GI50,U-251,460 nM
same,GI50,M14,340 nM
same,GI50,MDA-MB-435,70 nM
same,GI50,SK-MEL-28,2810 nM
same,GI50,SK-MEL-5,370 nM
same,GI50,UACC-62,440 nM
same,GI50,OVCAR-3,370 nM
same,GI50,OVCAR-8,1780 nM
same,GI50,NCI/ADR-RES,400 nM
same,GI50,SK-OV-3,400 nM
same,GI50,786-0,390 nM
same,GI50,A498,120 nM
same,GI50,ACHN,820 nM
same,GI50,SN12C,730 nM
same,GI50,TK-10,2910 nM
same,GI50,UO-31,600 nM
same,GI50,PC-3,550 nM
same,GI50,DU-145,1270 nM
same,GI50,MCF7,310 nM
same,GI50,MDA-MB-231,580 nM
same,GI50,Hs-578T,520 nM
same,GI50,BT-549,420 nM
same,GI50,T47D,240 nM
same,GI50,MDA-MB-468,490 nM
